Values after ≈ are worked out from the molar mass of the structure shown. Active and inactive are the calls of the source. The rule behind the calls is not given here.
Assays:
[1] = tested on: Escherichia coli; experiment: Bactericidal activity against ampicillin/trimethoprim/nalidixic acid-resistant Escherichia coli 118 by agar plating method; format: functional
[2] = tested on: Escherichia coli; experiment: Bactericidal activity against chloroamphenicol/ampicillin/kanamycin/trimethoprim/ciprofloxacin/nalidixic acid-resistant Escherichia coli 85 by agar plating method; format: functional
[3] = tested on: Escherichia coli; experiment: Bactericidal activity against chloramphenicol/ampicillin/kanamycin/trimethoprim/ciprofloxacin/nalidixic acid-resistant Escherichia coli 132 by agar plating method; format: functional
[4] = tested on: Escherichia coli; experiment: Bactericidal activity against chloramphenicol/ampicillin/kanamycin/trimethoprim/ciprofloxacin/nalidixic acid-resistant Escherichia coli 151 by agar plating method; format: functional
[5] = tested on: Escherichia coli; experiment: Bactericidal activity against ampicillin/ciprofloxacin/gentamicin/tetracycline-resistant Escherichia coli 555 by agar plating method; format: functional
[6] = Inhibition of Escherichia coli DNA topoisomerase-1A using supercoiled pHOT1 plasmid DNA as substrate assessed as inhibition of DNA relaxation after 30 mins by agarose gel electrophoresis
Procedure, shortened: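 Supercoiled plasmid DNA incubated with E. coli Topo IA in the presence of compound at […]. Relaxation products were resolved by electrophoresis on 1% agarose gel.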

[7] = tested on: Escherichia coli; experiment: Inhibition of Escherichia coli DNA gyrase using relaxed pHOT1 plasmid DNA as substrate assessed as inhibition of DNA supercoiling up to 100 uM after 30 mins by agarose gel electrophoresis
[8] = organism: Homo sapiens; experiment: Inhibition of human DNA topoisomerase-1B using supercoiled pHOT1 plasmid DNA as substrate assessed as inhibition of DNA relaxation at 100 uM after 30 mins by agarose gel electrophoresis
[9] = tested on: Escherichia coli; experiment: Antibacterial activity against Escherichia coli DH5[alpha] assessed as growth inhibition after 18 to 24 hrs by broth microdilution method; format: functional
[10] = tested on: Escherichia coli; experiment: Bactericidal activity against Escherichia coli DH5[alpha] by agar plating method; format: functional
[11] = tested on: Escherichia coli; experiment: Bactericidal activity against Escherichia coli ATCC 25922 by agar plating method; format: functional
[12] = tested on: Escherichia coli; experiment: Antibacterial activity against ampicillin/trimethoprim/nalidixic acid-resistant Escherichia coli 118 assessed as growth inhibition after 18 to 24 hrs by broth microdilution method; format: functional
[13] = tested on: Escherichia coli; experiment: Antibacterial activity against chloroamphenicol/ampicillin/kanamycin/trimethoprim/ciprofloxacin/nalidixic acid-resistant Escherichia coli 85 assessed as growth inhibition after 18 to 24 hrs by broth microdilution method; format: functional
[14] = tested on: Escherichia coli; experiment: Antibacterial activity against ampicillin/tetracycline/gentamicin-resistant Escherichia coli 451 assessed as growth inhibition after 18 to 24 hrs by broth microdilution method; format: functional
[15] = tested on: Escherichia coli; experiment: Antibacterial activity against chloramphenicol/ampicillin/trimethoprim/ciprofloxacin/nalidixic acid-resistant Escherichia coli 59 assessed as growth inhibition after 18 to 24 hrs by broth microdilution method; format: functional
[16] = tested on: Escherichia coli; experiment: Antibacterial activity against ampicillin/kanamycin/trimethoprim/tetracyclin/ciprofloxacin/nalidixic acid-resistant Escherichia coli 81 assessed as growth inhibition after 18 to 24 hrs by broth microdilution method; format: functional
[17] = tested on: Escherichia coli; experiment: Antibacterial activity against chloramphenicol/ampicillin/kanamycin/trimethoprim/ciprofloxacin/nalidixic acid-resistant Escherichia coli 132 assessed as growth inhibition after 18 to 24 hrs by broth microdilution method; format: functional
[18] = tested on: Escherichia coli; experiment: Antibacterial activity against chloramphenicol/ampicillin/kanamycin/trimethoprim/ciprofloxacin/nalidixic acid-resistant Escherichia coli 151 assessed as growth inhibition after 18 to 24 hrs by broth microdilution method; format: functional
[19] = tested on: Escherichia coli; experiment: Antibacterial activity against ampicillin/chloramphenicol/ciprofloxacin/gentamicin/tetracycline-resistant Escherichia coli 401 assessed as growth inhibition after 18 to 24 hrs by broth microdilution method; format: functional
[20] = tested on: Escherichia coli; experiment: Bactericidal activity against ampicillin/tetracycline-resistant Escherichia coli IP18 isolated from water source by agar plating method
[21] = tested on: Escherichia coli; experiment: Bactericidal activity against tetracycline/trimethoprim-resistant Escherichia coli IST isolated from water source by agar plating method
[22] = tested on: Escherichia coli; experiment: Bactericidal activity against ampicillin/tetracycline/piperacillin-resistant Escherichia coli WB31 isolated from water source by agar plating method
[23] = tested on: Escherichia coli; experiment: Bactericidal activity against ampicillin/trimethoprim/piperacillin-resistant Escherichia coli MKNJ isolated from water source by agar plating method
[24] = tested on: Escherichia coli; experiment: Antibacterial activity against multidrug-resistant Escherichia coli IP9 isolated from water source assessed as growth inhibition after 18 to 24 hrs by broth microdilution method
[25] = tested on: Escherichia coli; experiment: Bactericidal activity against ampicillin/chloramphenicol/tetracycline/trimethoprim/ciprofloxacin-resistant Escherichia coli KK45 isolated from water source by agar plating method
[26] = tested on: Escherichia coli; experiment: Antibacterial activity against multidrug-resistant Escherichia coli IS 54 isolated from water source assessed as growth inhibition after 18 to 24 hrs by broth microdilution method; settings: IS 54, Water
[27] = tested on: Escherichia coli; experiment: Antibacterial activity against ampicillin/tetracycline-resistant Escherichia coli IP18 isolated from water source assessed as growth inhibition after 18 to 24 hrs by broth microdilution method
[28] = tested on: Escherichia coli; experiment: Antibacterial activity against tetracycline/trimethoprim-resistant Escherichia coli IST isolated from water source assessed as growth inhibition after 18 to 24 hrs by broth microdilution method
[29] = tested on: Escherichia coli; experiment: Bactericidal activity against ampicillin/trimethoprim/cefazolinl/piperacillin/cefuroxime/cefoxitine/cefepime/cefotaxime-resistant Escherichia coli KP21 isolated from water source by agar plating method
[30] = tested on: Escherichia coli; experiment: Bactericidal activity against cefazolinl/ampicillin/piperacillin/cefuroxime/cefepime/cefotaxime/tetracycline/ciprofloxacin-resistant Escherichia coli NG3 isolated from water source by agar plating method
[31] = tested on: Escherichia coli; experiment: Antibacterial activity against ampicillin/tetracycline/piperacillin-resistant Escherichia coli WB31 isolated from water source assessed as growth inhibition after 18 to 24 hrs by broth microdilution method
[32] = tested on: Escherichia coli; experiment: Antibacterial activity against ampicillin/trimethoprim/piperacillin-resistant Escherichia coli MKNJ isolated from water source assessed as growth inhibition after 18 to 24 hrs by broth microdilution method
[33] = tested on: Escherichia coli; experiment: Antibacterial activity against ampicillin/chloramphenicol/tetracycline/trimethoprim/ciprofloxacin-resistant Escherichia coli KK45 isolated from water source assessed as growth inhibition after 18 to 24 hrs by broth microdilution method
[34] = tested on: Escherichia coli; experiment: Antibacterial activity against ampicillin/trimethoprim/cefazolinl/piperacillin/cefuroxime/cefoxitine/cefepime/cefotaxime-resistant Escherichia coli KP21 isolated from water source assessed as growth inhibition after 18 to 24 hrs by broth microdilution method

CCOc1ccc(-c2nc3ccc(-c4nc5ccc(N6CCN(CCN(C)C)CC6)cc5[nH]4)cc3[nH]2)cc1
MBC [1]: 16 µg/mL (≈ 31.4 µM) | MBC [2]: 32 µg/mL (≈ 62.8 µM) | MBC [3]: 128 µg/mL (≈ 251 µM) | MBC [4]: 64 µg/mL (≈ 126 µM) | MBC [5]: 64 µg/mL (≈ 126 µM) | IC50 [6]: 9.4 µM | inhibition [7]: inactive | inhibition [8]: inactive | MIC50 [9]: 1 µg/mL (≈ 1.96 µM) | MIC90 [9]: 14.5 µg/mL (≈ 28.5 µM) | MBC [10]: 2 µg/mL (≈ 3.92 µM) | MBC [11]: 16 µg/mL (≈ 31.4 µM) | MIC50 [12]: 8 µg/mL (≈ 15.7 µM) | MIC90 [12]: 15.2 µg/mL (≈ 29.8 µM) | MIC50 [13]: 16 µg/mL (≈ 31.4 µM) | MIC90 [13]: 28.6 µg/mL (≈ 56.1 µM) | MIC50 [14]: 32 µg/mL (≈ 62.8 µM) | MIC90 [14]: 55.3 µg/mL (≈ 109 µM) | MIC50 [15]: 16 µg/mL (≈ 31.4 µM) | MIC90 [15]: 28.8 µg/mL (≈ 56.5 µM) | MIC50 [16]: 32 µg/mL (≈ 62.8 µM) | MIC90 [16]: 60.2 µg/mL (≈ 118 µM) | MIC50 [17]: 64 µg/mL (≈ 126 µM) | MIC90 [17]: 123 µg/mL (≈ 241 µM) | MIC50 [18]: 32 µg/mL (≈ 62.8 µM) | MIC90 [18]: 61.6 µg/mL (≈ 121 µM) | MIC50 [19]: 16 µg/mL (≈ 31.4 µM) | MIC90 [19]: 30.4 µg/mL (≈ 59.6 µM) | MBC [20]: 32 µg/mL (≈ 62.8 µM) | MBC [21]: 64 µg/mL (≈ 126 µM) | MBC [22]: 32 µg/mL (≈ 62.8 µM) | MBC [23]: 32 µg/mL (≈ 62.8 µM) | MIC50 [24]: 64 µg/mL (≈ 126 µM) | MIC90 [24]: 118 µg/mL (≈ 232 µM) | MBC [25]: 32 µg/mL (≈ 62.8 µM) | MIC50 [26]: 32 µg/mL (≈ 62.8 µM) | MIC90 [26]: 60.6 µg/mL (≈ 119 µM) | MIC50 [27]: 16 µg/mL (≈ 31.4 µM) | MIC90 [27]: 30.6 µg/mL (≈ 60 µM) | MIC50 [28]: 32 µg/mL (≈ 62.8 µM) | MIC90 [28]: 60.6 µg/mL (≈ 119 µM) | MBC [29]: 64 µg/mL (≈ 126 µM) | MBC [30]: 16 µg/mL (≈ 31.4 µM) | MIC50 [31]: 16 µg/mL (≈ 31.4 µM) | MIC90 [31]: 29.4 µg/mL (≈ 57.7 µM) | MIC50 [32]: 16 µg/mL (≈ 31.4 µM) | MIC90 [32]: 30.6 µg/mL (≈ 60 µM) | MIC50 [33]: 16 µg/mL (≈ 31.4 µM) | MIC90 [33]: 29.4 µg/mL (≈ 57.7 µM) | MIC50 [34]: 32 µg/mL (≈ 62.8 µM) | MIC90 [34]: 61.4 µg/mL (≈ 120 µM)

CCCN1CCN(c2ccc3nc(-c4ccc5nc(-c6ccc(OCC)cc6)[nH]c5c4)[nH]c3c2)CC1
MBC [1]: 2 µg/mL (≈ 4.16 µM) | MBC [2]: 2 µg/mL (≈ 4.16 µM) | MBC [3]: 4 µg/mL (≈ 8.32 µM) | MBC [4]: 2 µg/mL (≈ 4.16 µM) | MBC [5]: 8 µg/mL (≈ 16.6 µM) | IC50 [6]: 2 µM | inhibition [7]: inactive | inhibition [8]: inactive | MIC50 [9]: 0.2 µg/mL (≈ 0.416 µM) | MIC90 [9]: 0.8 µg/mL (≈ 1.66 µM) | MBC [10]: 0.2 µg/mL (≈ 0.416 µM) | MBC [11]: 0.4 µg/mL (≈ 0.832 µM) | MIC50 [12]: 1 µg/mL (≈ 2.08 µM) | MIC90 [12]: 1.7 µg/mL (≈ 3.54 µM) | MIC50 [13]: 1 µg/mL (≈ 2.08 µM) | MIC90 [13]: 1.7 µg/mL (≈ 3.54 µM) | MIC50 [14]: 1 µg/mL (≈ 2.08 µM) | MIC90 [14]: 1.7 µg/mL (≈ 3.54 µM) | MIC50 [15]: 2 µg/mL (≈ 4.16 µM) | MIC90 [15]: 3.4 µg/mL (≈ 7.07 µM) | MIC50 [16]: 1 µg/mL (≈ 2.08 µM) | MIC90 [16]: 1.6 µg/mL (≈ 3.33 µM) | MIC50 [17]: 2 µg/mL (≈ 4.16 µM) | MIC90 [17]: 3.5 µg/mL (≈ 7.28 µM) | MIC50 [18]: 1 µg/mL (≈ 2.08 µM) | MIC90 [18]: 1.7 µg/mL (≈ 3.54 µM) | MIC50 [19]: 1 µg/mL (≈ 2.08 µM) | MIC90 [19]: 1.7 µg/mL (≈ 3.54 µM) | MBC [20]: 4 µg/mL (≈ 8.32 µM) | MBC [21]: 2 µg/mL (≈ 4.16 µM) | MBC [22]: 2 µg/mL (≈ 4.16 µM) | MBC [23]: 4 µg/mL (≈ 8.32 µM) | MIC50 [24]: 1 µg/mL (≈ 2.08 µM) | MIC90 [24]: 3.1 µg/mL (≈ 6.45 µM) | MBC [25]: 2 µg/mL (≈ 4.16 µM) | MIC50 [26]: 0.5 µg/mL (≈ 1.04 µM) | MIC90 [26]: 1.6 µg/mL (≈ 3.33 µM) | MIC50 [27]: 1 µg/mL (≈ 2.08 µM) | MIC90 [27]: 3.4 µg/mL (≈ 7.07 µM) | MIC50 [28]: 0.5 µg/mL (≈ 1.04 µM) | MIC90 [28]: 1.7 µg/mL (≈ 3.54 µM) | MBC [29]: 4 µg/mL (≈ 8.32 µM) | MBC [30]: 2 µg/mL (≈ 4.16 µM) | MIC50 [31]: 0.5 µg/mL (≈ 1.04 µM) | MIC90 [31]: 1.7 µg/mL (≈ 3.54 µM) | MIC50 [32]: 1 µg/mL (≈ 2.08 µM) | MIC90 [32]: 3.5 µg/mL (≈ 7.28 µM) | MIC50 [33]: 0.5 µg/mL (≈ 1.04 µM) | MIC90 [33]: 1.7 µg/mL (≈ 3.54 µM) | MIC50 [34]: 0.5 µg/mL (≈ 1.04 µM) | MIC90 [34]: 3.8 µg/mL (≈ 7.91 µM)

— ChEMBL document CHEMBL3286094, “Synthesis and biological evaluation of novel bisbenzimidazoles as Escherichia coli topoisomerase IA inhibitors and potential antibacterial agents” (J Med Chem, 2014)
